# According to ChEMBL document CHEMBL1629555, “Antimalarial activity of phenylthiazolyl-bearing hydroxamate-based histone deacetylase inhibitors” (Antimicrob Agents Chemother, 2008):
# The source made the active and inactive calls. No cut-off for these calls is given here.
# Tests used:
# [1] = test system: Plasmodium falciparum; assay: Antimalarial activity against drug-resistant Plasmodium falciparum D6 infected in Aotus lemurinus lemurinus monkey; format: functional, organism-based
# [2] = test system: Plasmodium falciparum; assay: Antimalarial activity against drug-resistant Plasmodium falciparum W2; format: functional, organism-based
# [3] = test system: Plasmodium berghei; assay: Antimalarial activity against Plasmodium berghei infected in mouse assessed as effect on cure rate at split dose of 160 mg/kg/day, po for 3 days; format: functional, organism-based
# In short: (§1)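 Mice were infected ip with 10^6 P. berghei-parasitized erythrocytes. The compound was given in hydroxyethylcellulose-Tween 20 vehicle, 5 mice per group, starting on day 3 post-infection. Regimens were once-daily or split daily oral doses over 3 days, subcutaneous dosing, or dosing over 7 days. Read-outs were posttreatment parasitemia on day 6 as a fraction of controls and the number of mice cured.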
# [4] = test system: Plasmodium berghei; assay: Antimalarial activity against Plasmodium berghei infected in mouse assessed as effect on cure rate at split dose of 320 mg/kg/day, po for 3 days; format: functional, organism-based; in short: as §1
# [5] = test system: Plasmodium berghei; assay: Antimalarial activity against Plasmodium berghei infected in mouse assessed as effect on cure rate at single dose of 40 mg/kg/day, po for 3 days; format: functional, organism-based; in short: as §1
# [6] = test system: Plasmodium berghei; assay: Antimalarial activity against Plasmodium berghei infected in mouse assessed as effect on cure rate at 130 mg/kg/day, po for 7 days; format: functional, organism-based; in short: as §1
# [7] = test system: Plasmodium berghei; assay: Antimalarial activity against Plasmodium berghei infected in mouse assessed as effect on cure rate at 130 mg/kg/day, sc for 3 days; format: functional, organism-based; in short: as §1
# [8] = test system: Plasmodium berghei; assay: Antimalarial activity against Plasmodium berghei infected in mouse assessed as parasitemia level at split dose of 640 mg/kg/day, po for 3 days measured on day 6 relative to control; format: functional
# In short: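 Blood-stage P. berghei model: mice inoculated ip with 10^6 parasitized erythrocytes. Oral treatment for 3 days, with the daily dose split, in hydroxyethylcellulose-Tween 20 vehicle. Day-6 parasitemia expressed as a fraction of control parasitemia.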
# [9] = test system: Plasmodium berghei; assay: Antimalarial activity against Plasmodium berghei infected in mouse assessed as parasitemia level at single dose of 20 mg/kg/day, po for 3 days measured on day 6 relative to control; format: functional
# In short: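 Mice infected intraperitoneally with 10^6 P. berghei-parasitized erythrocytes. Drug given orally once daily on days 3, 4 and 5 post-infection in hydroxyethylcellulose-Tween 20 vehicle, 5 mice per dose group. Parasitemia measured on day 6 and expressed as a fraction of untreated control parasitemia.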
# [10] = test system: Plasmodium berghei; assay: Antimalarial activity against Plasmodium berghei infected in mouse assessed as parasitemia level at split dose of 130 mg/kg/day, po for 7 days measured on day 6 relative to control; format: functional
# [11] = test system: Mus musculus; assay: Toxicity in Plasmodium berghei-infected mouse assessed as mortality at split dose of 40 mg/kg/day, po for 3 days; format: organism-based; set-up: route oral; details: in vivo, 72 h
# [12] = test system: Mus musculus; assay: Toxicity in Plasmodium berghei-infected mouse assessed as mortality at split dose of 640 mg/kg/day, po for 3 days; format: organism-based; set-up: route oral; details: in vivo, 72 h
# [13] = test system: Plasmodium berghei; assay: Antimalarial activity against Plasmodium berghei infected in mouse assessed as parasitemia level at 160 mg/kg/day for 3 days measured on day 6 in presence of 2 mg/kg/day chloroquine (reference value: 37%); format: functional
# In short: (§2)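 Mice were infected ip with 10^6 P. berghei-parasitized erythrocytes. The compound was given orally once daily on days 3, 4 and 5 post-infection in hydroxyethylcellulose-Tween 20 vehicle, alone or together with chloroquine, with 5 mice per dose group. Parasitemia (%) was read on days 3 and 6, and cures were counted as animals cured out of 5.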
# [14] = test system: Plasmodium berghei; assay: Antimalarial activity against Plasmodium berghei infected in mouse assessed as parasitemia level at 12.8 mg/kg/day for 3 days measured on day 6 in presence of 16 mg/kg/day chloroquine (reference value: 37%); format: functional; in short: as §2
# [15] = test system: Plasmodium berghei; assay: Antimalarial activity against Plasmodium berghei infected in mouse assessed as effect on cure rate at 3.2 mg/kg/day for 3 days measured on day 6 in presence of 4 mg/kg/day chloroquine (reference value: 37%); format: functional, organism-based
# [16] = test system: Plasmodium berghei; assay: Antimalarial activity against Plasmodium berghei infected in mouse assessed as effect on cure rate at 0.32 mg/kg/day for 3 days measured on day 6 in presence of 4 mg/kg/day chloroquine; format: functional, organism-based
# [17] = test system: Mus musculus; assay: Toxicity in Plasmodium berghei-infected mouse assessed as mortality at single dose of 40 mg/kg/day, po for 3 days; format: organism-based; set-up: route oral; details: in vivo, 72 h
# [18] = test system: Mus musculus; assay: Toxicity in Plasmodium berghei-infected mouse assessed as mortality at split dose of 130 mg/kg/day, po for 7 days; format: organism-based; set-up: route oral; details: in vivo, 168 h
# [19] = Cmax in ICR mouse at 50 mg/kg/day, sc by LC/MS analysis; format: ADME, organism-based; set-up: dose 50 mg/kg/day, route subcutaneous; details: in vivo
# In short: (§3)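 Male ICR mice, 8 weeks old, got one 50 mg/kg dose either orally or subcutaneously, with three groups of six mice per route. One mouse per group was killed at 15, 30 and 60 min and at 3, 6 and 24 h. Plasma was deproteinized with 2 volumes of acetonitrile and analysed by LC-MS/MS on a C18 column against 0–500 ng/ml standards, with parent and acid metabolite measured in the same sample. Each six-mouse group was treated as one "animal" and fitted to a two-compartment model. AUC was taken by the linear trapezoidal rule extrapolated to infinity, and Cmax and Tmax were read per "animal".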
# [20] = AUC in ICR mouse at 50 mg/kg/day, po by LC/MS analysis; format: ADME, organism-based; set-up: route oral; details: plasma; in short: as §3
# [21] = AUC in ICR mouse at 50 mg/kg/day, sc by LC/MS analysis; format: ADME, organism-based; set-up: route subcutaneous; details: plasma; in short: as §3
# [22] = test system: Plasmodium berghei; assay: Antimalarial activity against Plasmodium berghei infected in mouse assessed as parasitemia level at 32 mg/kg/day for 3 days measured on day 3 (reference value: 0.46%); format: functional; in short: as §2
# [23] = test system: Plasmodium berghei; assay: Antimalarial activity against Plasmodium berghei infected in mouse assessed as parasitemia level at 3.2 mg/kg/day for 3 days measured on day 3 (reference value: 0.46%); format: functional
# [24] = test system: Plasmodium berghei; assay: Antimalarial activity against Plasmodium berghei infected in mouse assessed as parasitemia level at 320 mg/kg/day for 3 days measured on day 6 (reference value: 37%); format: functional; in short: as §2
# [25] = test system: Plasmodium berghei; assay: Antimalarial activity against Plasmodium berghei infected in mouse assessed as effect on cure rate at 32 mg/kg/day for 3 days; format: functional, organism-based; in short: as §2
# [26] = test system: Plasmodium berghei; assay: Antimalarial activity against Plasmodium berghei infected in mouse assessed as effect on cure rate at 3.2 mg/kg/day for 3 days; format: functional, organism-based
# [27] = test system: Plasmodium falciparum; assay: Antimicrobial activity against Plasmodium falciparum W2 at […] in presence of azithromycin; format: functional
# In short: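 In vitro fixed-ratio isobologram using a SYBR green I fluorescence assay. […] IC50s were standardized and FIC50 and ΣFIC50 calculated by the Berenbaum method. Reported as the average ΣFIC across dilutions or the average maximum ΣFIC, from at least 2 experiments.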
# [28] = test system: Plasmodium falciparum; assay: Antimicrobial activity against Plasmodium falciparum D6 infected in Aotus lemurinus lemurinus monkey at […] in presence of 4 mg/kg chloroquine; format: functional
# [29] = test system: Plasmodium falciparum; assay: Antimicrobial activity against Plasmodium falciparum D6 infected in Aotus lemurinus lemurinus monkey at […] in presence of artemisinin; format: functional
# [30] = test system: Plasmodium berghei; assay: Antimalarial activity against Plasmodium berghei infected in mouse assessed as parasitemia level at 160 mg/kg/day for 3 days measured on day 3 in presence of 2 […] chloroquine (reference value: 0.46%); format: functional; in short: as §2
# [31] = test system: Plasmodium falciparum; assay: Antimalarial activity against Plasmodium falciparum infected in mouse RAW264.7 cells; format: functional, organism-based
# [32] = test system: Plasmodium berghei; assay: Antimalarial activity against Plasmodium berghei infected in mouse assessed as parasitemia level at 3.2 mg/kg/day for 3 days measured on day 3 in presence of 4 mg/kg/day chloroquine (reference value: 0.46%); format: functional
smiles,measurement,setting,value
Nc1cccc(-c2csc(NC(=O)CCCCCCC(=O)NO)n2)c1,IC50,[1],0.8 nM
same,IC50,[2],1.6 nM
same,Activity,[3],inactive
same,Activity,[4],inactive
same,Activity,[5],inactive
same,Activity,[6],inactive
same,Activity,[7],inactive
same,fold change (FC),[8],0.001
same,fold change (FC),[9],0.57
same,fold change (FC),[10],0.01
same,Activity,[11],Non-toxic
same,Activity,[12],Non-toxic
same,Activity,[13],0.36%
same,Activity,[14],0%
same,Activity,[15],inactive
same,Activity,[16],inactive
same,Activity,[17],Non-toxic
same,Activity,[18],Non-toxic
same,Cmax,[19],403 ng/mL
same,AUC,[20],3690 ng·h/mL
same,AUC,[21],3600 ng·h/mL
same,Activity,[22],0.38%
same,Activity,[23],0.64%
same,Activity,[24],0.107%
same,Activity,[25],inactive
same,Activity,[26],inactive
same,fractional inhibitory concentration index (FICI),[27],1.5
same,fractional inhibitory concentration index (FICI),[28],2.2
same,fractional inhibitory concentration index (FICI),[29],2.1
same,Activity,[30],0.5%
same,IC50,[31],0.59 nM
same,Activity,[32],0.6%
